Test results as given in ChEMBL document CHEMBL2331542, “Synthesis and in vitro antibacterial activity of quinolone/naphthyridone derivatives containing 3-alkoxyimino-4-(methyl)aminopiperidine scaffolds” (2013).
≈ marks a conversion by molar mass, not a printed value.

Legend:
Format in all cases: functional
Escherichia coli [1] = assay: Antibacterial activity against extended-spectrum beta-lactamase-producing Escherichia coli isolate 12-4
Outline: (§1)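 MIC determined in vitro by a standard technique and defined as the lowest compound concentration giving complete inhibition of bacterial growth. The Gram-positive and Gram-negative panels were tested alongside gemifloxacin, levofloxacin and ciprofloxacin reference drugs.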

Escherichia coli [2] = assay: Antibacterial activity against extended-spectrum beta-lactamase-producing Escherichia coli isolate 12-2; outline: as §1
Escherichia coli [3] = assay: Antibacterial activity against extended-spectrum beta-lactamase-producing Escherichia coli isolate 12-1; outline: as §1
Escherichia coli [4] = assay: Antibacterial activity against Escherichia coli isolate 12-5; outline: as §1
Escherichia coli [5] = assay: Antibacterial activity against Escherichia coli isolate 12-4; outline: as §1
Escherichia coli [6] = assay: Antibacterial activity against Escherichia coli isolate 12-1; outline: as §1
Escherichia coli [7] = assay: Antibacterial activity against Escherichia coli ATCC 25922; outline: as §1
Streptococcus pneumoniae [8] = assay: Antibacterial activity against Streptococcus pneumoniae isolate 12-5; outline: as §1
Streptococcus pneumoniae [9] = assay: Antibacterial activity against Streptococcus pneumoniae isolate 12-2; outline: as §1
[10] = test system: Staphylococcus epidermidis; assay: Antibacterial activity against methicillin-resistant Staphylococcus epidermidis isolate 12-35
Outline: (§2)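 MIC determined in vitro by standard techniques, defined as the lowest compound concentration giving complete inhibition of bacterial growth. Gemifloxacin, levofloxacin and ciprofloxacin were tested alongside as reference drugs.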

[11] = test system: Staphylococcus epidermidis; assay: Antibacterial activity against methicillin-resistant Staphylococcus epidermidis isolate 12-33; outline: as §2
[12] = test system: Staphylococcus epidermidis; assay: Antibacterial activity against methicillin-resistant Staphylococcus epidermidis isolate 12-5; outline: as §2
[13] = test system: Staphylococcus epidermidis; assay: Antibacterial activity against methicillin-sensitive Staphylococcus epidermidis isolate 12-3; outline: as §1
[14] = test system: Staphylococcus epidermidis; assay: Antibacterial activity against methicillin-sensitive Staphylococcus epidermidis isolate 12-2; outline: as §1
[15] = test system: Staphylococcus epidermidis; assay: Antibacterial activity against methicillin-sensitive Staphylococcus epidermidis isolate 12-1; outline: as §1
Staphylococcus aureus [16] = assay: Antibacterial activity against methicillin-resistant Staphylococcus aureus isolate 12-15; outline: as §2
Staphylococcus aureus [17] = assay: Antibacterial activity against methicillin-resistant Staphylococcus aureus isolate 12-13; outline: as §2
Staphylococcus aureus [18] = assay: Antibacterial activity against methicillin-resistant Staphylococcus aureus isolate 12-3; outline: as §2
Staphylococcus aureus [19] = assay: Antibacterial activity against methicillin-sensitive Staphylococcus aureus isolate 12-10; outline: as §1
Staphylococcus aureus [20] = assay: Antibacterial activity against methicillin-sensitive Staphylococcus aureus isolate 12-7; outline: as §1
Staphylococcus aureus [21] = assay: Antibacterial activity against methicillin-sensitive Staphylococcus aureus isolate 12-6; outline: as §1
Staphylococcus aureus [22] = assay: Antibacterial activity against Staphylococcus aureus […]; outline: as §1
Pseudomonas aeruginosa [23] = assay: Antibacterial activity against Pseudomonas aeruginosa isolate 12-2; outline: as §1
Pseudomonas aeruginosa [24] = assay: Antibacterial activity against Pseudomonas aeruginosa isolate 12-1; outline: as §1
Pseudomonas aeruginosa [25] = assay: Antibacterial activity against Pseudomonas aeruginosa ATCC 27853; outline: as §1
Klebsiella pneumoniae [26] = assay: Antibacterial activity against extended-spectrum beta-lactamase-producing Klebsiella pneumoniae isolate 12-4; outline: as §1
Klebsiella pneumoniae [27] = assay: Antibacterial activity against extended-spectrum beta-lactamase-producing Klebsiella pneumoniae isolate 12-2; outline: as §1
Klebsiella pneumoniae [28] = assay: Antibacterial activity against extended-spectrum beta-lactamase-producing Klebsiella pneumoniae isolate 12-1; outline: as §1
Klebsiella pneumoniae [29] = assay: Antibacterial activity against Klebsiella pneumoniae isolate 12-4; outline: as §1
Klebsiella pneumoniae [30] = assay: Antibacterial activity against Klebsiella pneumoniae isolate 12-2; outline: as §1
Klebsiella pneumoniae [31] = assay: Antibacterial activity against Klebsiella pneumoniae isolate 12-1; outline: as §1

With `CCO/N=C1\CN(c2c(F)cc3c(=O)c(C(=O)O)cn4c3c2OC[C@@H]4C)CCC1NC` (stereo partly drawn) the MIC (Escherichia coli [1]) was 64 µg/mL (≈ 148 µM), the MIC (Escherichia coli [2]) was greater than 128 µg/mL and the MIC (Escherichia coli [3]) was greater than 128 µg/mL. For the same compound, the MIC (Escherichia coli [4]) was greater than 128 µg/mL, the MIC (Escherichia coli [5]) was greater than 128 µg/mL and the MIC (Escherichia coli [6]) was 4 µg/mL (≈ 9.25 µM). For the same compound, the MIC (Escherichia coli [7]) was 16 µg/mL (≈ 37 µM), the MIC (Streptococcus pneumoniae [8]) was 8 µg/mL (≈ 18.5 µM) and the MIC (Streptococcus pneumoniae [9]) was 1 µg/mL (≈ 2.31 µM). For the same compound, the MIC [10] was 0.5 µg/mL (≈ 1.16 µM), the MIC [11] was 8 µg/mL (≈ 18.5 µM) and the MIC [12] was 0.5 µg/mL (≈ 1.16 µM). The MIC [13] was 0.5 µg/mL (≈ 1.16 µM), the MIC [14] was 2 µg/mL (≈ 4.62 µM) and the MIC [15] was 0.5 µg/mL (≈ 1.16 µM). For the same compound, the MIC (Staphylococcus aureus [16]) was 1 µg/mL (≈ 2.31 µM), the MIC (Staphylococcus aureus [17]) was 1 µg/mL (≈ 2.31 µM) and the MIC (Staphylococcus aureus [18]) was 1 µg/mL (≈ 2.31 µM). For the same compound, the MIC (Staphylococcus aureus [19]) was greater than 128 µg/mL, the MIC (Staphylococcus aureus [20]) was 128 µg/mL (≈ 296 µM) and the MIC (Staphylococcus aureus [21]) was 1 µg/mL (≈ 2.31 µM). It also gave an MIC (Staphylococcus aureus [22]) of 0.5 µg/mL (≈ 1.16 µM), an MIC (Pseudomonas aeruginosa [23]) of 8 µg/mL (≈ 18.5 µM) and an MIC (Pseudomonas aeruginosa [24]) of 16 µg/mL (≈ 37 µM). The MIC (Pseudomonas aeruginosa [25]) was 32 µg/mL (≈ 74 µM), the MIC (Klebsiella pneumoniae [26]) was greater than 128 µg/mL and the MIC (Klebsiella pneumoniae [27]) was 32 µg/mL (≈ 74 µM). For the same compound, the MIC (Klebsiella pneumoniae [28]) was 8 µg/mL (≈ 18.5 µM), the MIC (Klebsiella pneumoniae [29]) was 1 µg/mL (≈ 2.31 µM) and the MIC (Klebsiella pneumoniae [30]) was 1 µg/mL (≈ 2.31 µM). The MIC (Klebsiella pneumoniae [31]) was 2 µg/mL (≈ 4.62 µM).
Compound `O=C1NC2CCN(c3nc4c(cc3F)c(=O)c(C(=O)O)cn4C3CC3)CC2O1` (stereo not drawn) has an MIC (Escherichia coli [1]) of 64 µg/mL (≈ 165 µM), an MIC (Escherichia coli [2]) greater than 128 µg/mL and an MIC (Escherichia coli [3]) greater than 128 µg/mL. The MIC (Escherichia coli [4]) was greater than 128 µg/mL, the MIC (Escherichia coli [5]) was greater than 128 µg/mL and the MIC (Escherichia coli [6]) was 16 µg/mL (≈ 41.2 µM). It also gave an MIC (Escherichia coli [7]) of 1 µg/mL (≈ 2.57 µM), an MIC (Streptococcus pneumoniae [8]) of 0.5 µg/mL (≈ 1.29 µM) and an MIC (Streptococcus pneumoniae [9]) of 2 µg/mL (≈ 5.15 µM). It also gave an MIC [10] of 0.5 µg/mL (≈ 1.29 µM), an MIC [11] of 1 µg/mL (≈ 2.57 µM) and an MIC [12] of 0.5 µg/mL (≈ 1.29 µM). The MIC [13] was 1 µg/mL (≈ 2.57 µM), the MIC [14] was 2 µg/mL (≈ 5.15 µM) and the MIC [15] was 1 µg/mL (≈ 2.57 µM). It also gave an MIC (Staphylococcus aureus [16]) of 2 µg/mL (≈ 5.15 µM), an MIC (Staphylococcus aureus [17]) of 2 µg/mL (≈ 5.15 µM) and an MIC (Staphylococcus aureus [18]) of 2 µg/mL (≈ 5.15 µM). It also gave an MIC (Staphylococcus aureus [19]) of 0.5 µg/mL (≈ 1.29 µM), an MIC (Staphylococcus aureus [20]) of 128 µg/mL (≈ 330 µM) and an MIC (Staphylococcus aureus [21]) of 1 µg/mL (≈ 2.57 µM). For the same compound, the MIC (Staphylococcus aureus [22]) was 1 µg/mL (≈ 2.57 µM), the MIC (Pseudomonas aeruginosa [23]) was 16 µg/mL (≈ 41.2 µM) and the MIC (Pseudomonas aeruginosa [24]) was 16 µg/mL (≈ 41.2 µM). It also gave an MIC (Pseudomonas aeruginosa [25]) of 8 µg/mL (≈ 20.6 µM), an MIC (Klebsiella pneumoniae [26]) of 128 µg/mL (≈ 330 µM) and an MIC (Klebsiella pneumoniae [27]) greater than 128 µg/mL. For the same compound, the MIC (Klebsiella pneumoniae [28]) was 128 µg/mL (≈ 330 µM), the MIC (Klebsiella pneumoniae [29]) was 32 µg/mL (≈ 82.4 µM) and the MIC (Klebsiella pneumoniae [30]) was 2 µg/mL (≈ 5.15 µM). For the same compound, the MIC (Klebsiella pneumoniae [31]) was 2 µg/mL (≈ 5.15 µM).
In the case of `CO/N=C1\CN(c2nc3c(cc2F)c(=O)c(C(=O)O)cn3C2CC2)CCC1N` (stereo not drawn), the MIC (Escherichia coli [1]) was 32 µg/mL (≈ 82.2 µM), the MIC (Escherichia coli [2]) was 64 µg/mL (≈ 164 µM) and the MIC (Escherichia coli [3]) was greater than 128 µg/mL. It also gave an MIC (Escherichia coli [4]) greater than 128 µg/mL, an MIC (Escherichia coli [5]) greater than 128 µg/mL and an MIC (Escherichia coli [6]) of 2 µg/mL (≈ 5.14 µM). For the same compound, the MIC (Escherichia coli [7]) was 32 µg/mL (≈ 82.2 µM), the MIC (Streptococcus pneumoniae [8]) was 4 µg/mL (≈ 10.3 µM) and the MIC (Streptococcus pneumoniae [9]) was 0.25 µg/mL (≈ 0.642 µM). The MIC [10] was 2 µg/mL (≈ 5.14 µM), the MIC [11] was 4 µg/mL (≈ 10.3 µM) and the MIC [12] was 2 µg/mL (≈ 5.14 µM). It also gave an MIC [13] of 0.5 µg/mL (≈ 1.28 µM), an MIC [14] of 2 µg/mL (≈ 5.14 µM) and an MIC [15] of 0.5 µg/mL (≈ 1.28 µM). It also gave an MIC (Staphylococcus aureus [16]) of 0.25 µg/mL (≈ 0.642 µM), an MIC (Staphylococcus aureus [17]) of 0.25 µg/mL (≈ 0.642 µM) and an MIC (Staphylococcus aureus [18]) of 0.25 µg/mL (≈ 0.642 µM). The MIC (Staphylococcus aureus [19]) was 2 µg/mL (≈ 5.14 µM), the MIC (Staphylococcus aureus [20]) was 32 µg/mL (≈ 82.2 µM) and the MIC (Staphylococcus aureus [21]) was 0.25 µg/mL (≈ 0.642 µM). It also gave an MIC (Staphylococcus aureus [22]) of 0.25 µg/mL (≈ 0.642 µM), an MIC (Pseudomonas aeruginosa [23]) of 8 µg/mL (≈ 20.5 µM) and an MIC (Pseudomonas aeruginosa [24]) of 8 µg/mL (≈ 20.5 µM). For the same compound, the MIC (Pseudomonas aeruginosa [25]) was 32 µg/mL (≈ 82.2 µM), the MIC (Klebsiella pneumoniae [26]) was greater than 128 µg/mL and the MIC (Klebsiella pneumoniae [27]) was 8 µg/mL (≈ 20.5 µM). For the same compound, the MIC (Klebsiella pneumoniae [28]) was 8 µg/mL (≈ 20.5 µM), the MIC (Klebsiella pneumoniae [29]) was 0.125 µg/mL (≈ 0.321 µM) and the MIC (Klebsiella pneumoniae [30]) was 0.25 µg/mL (≈ 0.642 µM). It also gave an MIC (Klebsiella pneumoniae [31]) of 0.25 µg/mL (≈ 0.642 µM).
